Assay results as given in publication PMC9417066 (Nanoscale Advances, 2021).

Tests used:
[1] = Solubility in pure water at room temperature; assay type: physicochemical; conditions: for Soluble or not at R.T.: room temperature; for solubility: water
[2] = Storage modulus / gel forming of peptide gel with PBS; assay type: physicochemical
TEM of peptide hydrogel = assay type: physicochemical; conditions: 6 mg ml^-1 peptide, hydrogel with PBS, 1% phosphotungstic acid stain
How it was run: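 Peptide was dissolved in pure water at 6 mg ml−1, then 10× PBS was added to give at most 1× PBS. The resulting hydrogel was dropped onto a copper grid and the excess blotted with filter paper. It was negatively stained with 1% phosphotungstic acid for 15 s, air-dried and imaged by transmission electron microscopy.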

[3] = test system: gastric or colon submucosal layer; assay: Mucosal elevation by submucosal injection; assay type: in vivo; conditions: 0.5 ml of 1% w/v PRVDP9 or 10 mg ml^-1 sodium hyaluronate, rabbit, 30 min

Row | Compound | Soluble or not at R.T. ([1]; 1% w/v) | Soluble or not at R.T. ([1]; 2% w/v) | solubility [1] [mg/mL] | Gel forming ([2]; 1% w/v peptide) | Gel forming ([2]; 2% w/v peptide) | further results
1 | Ac-PRVDVRVDP-NH2 [PRVDP9, AC-PRVDVRVDP-NH2] | Yes | Yes | ≥ 40 | Yes | Yes | Solubility (comparison, in words) [1]: superior solubility as compared with PRVD9; Gel forming when mixed with PBS (vial turned upside down) ([2]; 1%, 2%, 3% w/v in pure water, 10× PBS added to not exceed 1×, stand 10 seconds): good gel-forming ability; Storage modulus of peptide gel (in words) ([2]; 3% w/v peptide, gel with PBS, recorded at 1 Hz): almost equivalent to that of 2.5% w/v RADA; Nanostructure by TEM (TEM of peptide hydrogel): formed a dense nanofiber scaffold; HE staining of colonic mucosa after submucosal injection [3]: showed a bulge, and the cavity was evenly filled with red-stained self-assembling peptides
2 | Ac-RVDVRVDV-NH2 [RVDV8, AC-RVDVRVDV-NH2] |  |  | < 30 |  |  | 
3 | Ac-PKVEVKVEP-NH2 [PKVEP9, AC-PKVEVKVEP-amide] | Yes | Yes | ≥ 40 | Yes | Yes | 
4 | Ac-PKIEIKIEP-NH2 [PKIEP9, AC-PKIEIKIEP-amide] | Yes |  |  | No |  | Soluble or not at R.T. ([1]; 0.5% w/v): Yes; Gel forming ([2]; 0.5% w/v peptide): No
5 | Ac-VRVDVRVDV-NH2 [VRVDV9, AC-VRVDVRVDV-NH2] |  |  | < 30 |  |  | 
6 | Ac-PRIDIRIDP-NH2 [PRIDP9, AC-PRIDIRIDP-amide] | Yes | Yes |  | No | No | 
7 | Ac-PRVEVRVEP-NH2 [PRVEP9, Ac-PRVEVRVEP-amide] | No |  |  |  |  | Soluble or not at R.T. ([1]; 0.5% w/v): No
8 | Ac-PKLDLKLDP-NH2 [PKLDP9, AC-PKLDLKLDP-amide] | Yes | Yes |  | No | No | 
9 | CC(=O)N[C@@H](CCCNC(=N)N)C(=O)N[C@@H](C)C(=O)N[C@@H](CC(=O)O)C(=O)N[C@@H](C)C(=O)N[C@@H](CCCNC(=N)N)C(=O)N[C@@H](C)C(=O)N[C@@H](CC(=O)O)C(=O)N[C@@H](C)C(=O)N[C@@H](CCCNC(=N)N)C(=O)N[C@@H](C)C(=O)N[C@@H](CC(=O)O)C(=O)N[C@@H](C)C(=O)N[C@@H](CCCNC(=N)N)C(=O)N[C@@H](C)C(=O)N[C@@H](CC(=O)O)C(=O)N[C@@H](C)C(N)=O [RADA16, AC-RADARADARADARADA-NH2, reference compound] |  |  | < 30 |  |  | Concentration of peptide solution at which it self-assembled into a gel ([2]; peptide solution, without triggering): 3 % w/v
